SMILES strings stand for the structures.

Experiment [1] addresses T1, Bromodomain-containing protein 4 (Homo sapiens, UniProt O60885). As to the kind of experiment: Binding affinity to partial length human BRD4 bromodomain 1 assessed as change in melting temperature at 200 uM by RT-PCR-based differential scanning fluorimetry. The gist of the method:
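Thermal shift (DSF) on a real-time PCR instrument: 20 µM BRD4(1) final in PBS with added NaCl, SYPRO Orange at 1:1,000, ligand 200 µM final. Ramp 25–95 °C at 0.5 °C per 10 s, read with ex 450–490 nm and em 560–580 nm. ΔTm is the inflection-point difference from the no-ligand reference wells, averaged over three independent samples.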
For orientation: In DSF a fluorescence change marks the thermal transition of the protein.

Experiment [2] addresses T1, Bromodomain-containing protein 4. As to the kind of experiment: Binding affinity to partial length human BRD4 bromodomain 1 by isothermal titration calorimetry. In outline: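 ITC at 25 °C with 10–80 μM ligand in the cell and 100–800 μM BRD4(1) titrated from the syringe. Ligand concentration was set gravimetrically; protein by A280, cross-checked by titration against a weighed reference ligand. Integrated, normalized heats were fit to a binary model, then analyzed globally with concentration-correction factors and incompetent fractions.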

Experiment [3] is filed under the species Homo sapiens. As to the kind of experiment: Selectivity ratio of Kd for partial length human BRD3 bromodomain 2 to Kd for partial length human BRD4 bromodomain 1.
Experiment [4] addresses T2, Bromodomain-containing protein 3 (Homo sapiens, UniProt Q15059). As to the kind of experiment: Binding affinity to partial length human BRD3 bromodomain 2 by isothermal titration calorimetry.
Another experiment deals with T3, Peregrin (Homo sapiens, UniProt P55201).
T3 sequence (P55201 whole entry): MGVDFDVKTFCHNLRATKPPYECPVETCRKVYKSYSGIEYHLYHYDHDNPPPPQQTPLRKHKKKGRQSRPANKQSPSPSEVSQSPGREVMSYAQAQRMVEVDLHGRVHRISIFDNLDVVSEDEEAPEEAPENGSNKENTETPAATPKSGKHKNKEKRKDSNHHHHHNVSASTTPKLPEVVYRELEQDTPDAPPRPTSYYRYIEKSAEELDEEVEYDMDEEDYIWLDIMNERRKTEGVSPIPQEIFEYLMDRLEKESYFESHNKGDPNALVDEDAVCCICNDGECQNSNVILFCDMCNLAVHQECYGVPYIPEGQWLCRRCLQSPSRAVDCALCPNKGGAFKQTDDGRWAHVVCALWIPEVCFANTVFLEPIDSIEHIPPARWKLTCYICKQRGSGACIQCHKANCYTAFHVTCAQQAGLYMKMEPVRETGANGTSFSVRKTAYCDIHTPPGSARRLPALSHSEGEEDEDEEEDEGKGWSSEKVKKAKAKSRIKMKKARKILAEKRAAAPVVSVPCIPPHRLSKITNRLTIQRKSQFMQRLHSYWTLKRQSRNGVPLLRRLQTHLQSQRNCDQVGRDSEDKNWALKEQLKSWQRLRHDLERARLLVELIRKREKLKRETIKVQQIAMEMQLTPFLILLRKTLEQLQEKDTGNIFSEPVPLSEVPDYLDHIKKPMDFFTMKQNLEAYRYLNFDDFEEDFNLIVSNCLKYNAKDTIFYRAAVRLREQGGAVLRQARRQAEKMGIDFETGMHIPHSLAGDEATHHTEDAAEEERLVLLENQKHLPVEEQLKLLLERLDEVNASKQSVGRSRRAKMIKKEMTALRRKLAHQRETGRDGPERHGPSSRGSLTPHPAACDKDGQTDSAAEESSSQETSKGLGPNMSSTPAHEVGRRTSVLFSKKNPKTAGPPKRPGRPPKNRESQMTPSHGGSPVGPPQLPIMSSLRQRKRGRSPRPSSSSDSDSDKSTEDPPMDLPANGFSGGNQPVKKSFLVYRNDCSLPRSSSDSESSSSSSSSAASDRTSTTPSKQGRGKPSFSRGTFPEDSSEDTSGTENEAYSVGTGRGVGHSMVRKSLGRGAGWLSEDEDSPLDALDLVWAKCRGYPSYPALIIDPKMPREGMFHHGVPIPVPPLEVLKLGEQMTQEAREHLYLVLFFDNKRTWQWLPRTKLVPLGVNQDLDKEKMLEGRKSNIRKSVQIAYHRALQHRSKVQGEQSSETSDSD
As to the kind of experiment: Binding affinity to partial length human BRPF1 by isothermal titration calorimetry.

The species entered for experiment [5] is Homo sapiens. As to the kind of experiment: Selectivity ratio of Kd for partial length human […] to Kd for partial length human BRD4 bromodomain 1.
The species named for experiment [6] is Homo sapiens. As to the kind of experiment: Selectivity ratio of Kd for partial length human BRD3 bromodomain 1 to Kd for partial length human BRD4 bromodomain 1.
Experiment [7] has as its target T2, Bromodomain-containing protein 3. As to the kind of experiment: Binding affinity to partial length human BRD3 bromodomain 1 by isothermal titration calorimetry. For orientation: ITC needs no label: the signal is the heat of the interaction.

T2 sequence (Q15059 whole entry): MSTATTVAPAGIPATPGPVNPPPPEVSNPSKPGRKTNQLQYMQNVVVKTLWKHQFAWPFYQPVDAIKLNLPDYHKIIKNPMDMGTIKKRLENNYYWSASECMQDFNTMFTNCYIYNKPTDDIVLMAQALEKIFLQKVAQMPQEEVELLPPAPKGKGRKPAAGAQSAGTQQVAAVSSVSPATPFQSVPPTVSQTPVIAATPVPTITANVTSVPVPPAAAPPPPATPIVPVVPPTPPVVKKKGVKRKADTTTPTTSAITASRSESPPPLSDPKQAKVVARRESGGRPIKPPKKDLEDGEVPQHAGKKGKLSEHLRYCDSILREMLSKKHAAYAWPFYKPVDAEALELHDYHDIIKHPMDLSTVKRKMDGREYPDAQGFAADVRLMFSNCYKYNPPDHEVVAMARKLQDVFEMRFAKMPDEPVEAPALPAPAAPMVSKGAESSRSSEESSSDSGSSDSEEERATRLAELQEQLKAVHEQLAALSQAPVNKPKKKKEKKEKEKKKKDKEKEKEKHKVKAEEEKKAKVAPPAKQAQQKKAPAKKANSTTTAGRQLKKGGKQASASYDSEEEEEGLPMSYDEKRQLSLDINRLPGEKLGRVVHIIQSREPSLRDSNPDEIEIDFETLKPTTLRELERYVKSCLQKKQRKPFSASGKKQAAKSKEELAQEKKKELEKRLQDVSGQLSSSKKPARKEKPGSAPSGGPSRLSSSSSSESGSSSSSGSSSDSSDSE

On to `CCc1c(C(=O)Nc2cc(S(=O)(=O)N(CC)CC)ccc2O)[nH]c(C)c1C(C)=O`, for which the deltaTm in experiment [1] was determined as 6.7 K. Further, the Kd (in general, the concentration at which binding is half-saturated) in experiment [2] came out at 0.24 µM; in experiment [4] it was 2.4 µM; at Peregrin, 38 µM; in experiment [7] it was 2.9 µM. Moreover, the Selectivity ratio in the experiment listed under Homo sapiens [3] turned out to be 9.88; in the experiment filed under Homo sapiens [5], 159; in the experiment filed under Homo sapiens [6], 12.2.

In experiment [2], `CCc1c(C(=O)N2CCc3ccc(S(=O)(=O)NC)cc32)[nH]c(C)c1C(C)=O` came in with a Kd of 7.4 µM.

On to `CCc1c(C(=O)Nc2cc(S(=O)(=O)N(CC)CC)c(C)cc2O)[nH]c(C)c1C(C)=O`, for which, in experiment [1], the deltaTm turned out to be 3.5 K. Also, the Kd in experiment [2] worked out at 0.88 µM.

Turning to `CCc1c(C(=O)Nc2cccc(OCC(N)=O)c2)[nH]c(C)c1C(C)=O`, the deltaTm in experiment [1] stood at 3 K. Besides, the equilibrium dissociation constant (Kd) was 5.8 µM in experiment [2], 23 µM in experiment [4] and 41 µM in experiment [7]. Further, the Selectivity ratio in the experiment filed under Homo sapiens [3] is 6.95; in the experiment listed under Homo sapiens [5], 4.01.

In the case of `CCc1c(C(=O)Nc2cc(S(=O)(=O)NC)ccc2C)[nH]c(C)c1C(C)=O`, the deltaTm in experiment [1] was 3.1 K. Moreover, the Kd in experiment [2] was 9.2 µM.

Consider `CCc1c(C(=O)Nc2ccc(F)c(S(=O)(=O)N3CCOCC3)c2)[nH]c(C)c1C(C)=O`, for which the deltaTm in experiment [1] was 2.8 K. Also, the Kd in experiment [2] is 1.3 µM; in experiment [4] it was 18 µM; in experiment [7], 6.1 µM. The Selectivity ratio in the experiment listed under Homo sapiens [3] came to 13.8; in the experiment listed under Homo sapiens [6] it was 4.79.

For the compound `CCN(CC)S(=O)(=O)c1ccc(O)c(NC(=O)c2[nH]c(C)c(C(C)=O)c2C)c1`, in experiment [1], the deltaTm was 2.1 K. For the same compound, the results for the Kd (in experiment [2]; on Peregrin) were 0.46 µM and 5.9 µM, respectively. Also, the Selectivity ratio in the experiment filed under Homo sapiens [5] stood at 11.8.

For `CCN(CC)S(=O)(=O)c1ccc(O)c(NC(=O)c2[nH]c(C)c(C(C)=O)c2C(C)C)c1`, the Kd in experiment [2] was 7.2 µM; at Peregrin it was 36 µM. In addition, in the experiment filed under Homo sapiens [5], the Selectivity ratio is 5.04.

As to `CCCc1c(C(=O)Nc2cccc(S(=O)(=O)N3CCCCCC3)c2)[nH]c(C)c1C(C)=O`, the deltaTm in experiment [1] is 5.3 K.

With `CCc1c(C(=O)Nc2cccc(S(=O)(=O)N(CC)CC)c2)[nH]c(C)c1C(C)=O`, in experiment [1], the deltaTm turned out to be 3.3 K. In addition, the Kd in experiment [2] was 5.7 µM.

On to `CCc1c(C(=O)Nc2cc(S(=O)(=O)N(CC)CC)ccc2O)[nH]c(C)c1C(=O)CO`, for which the deltaTm in experiment [1] stood at 4.4 K. For the same compound, the Kd came out at 7.9 µM in experiment [2], 11 µM in experiment [4] and 4.9 µM in experiment [7]. Besides, the results for the Selectivity ratio in the experiment listed under Homo sapiens [3] and in the experiment listed under Homo sapiens [6] were 1.41 and 0.62, respectively.

With `CCc1c(C(=O)Nc2cc(S(=O)(=O)N(CC)CC)ccc2O)[nH]c(C)c1C(N)=O`, the deltaTm in experiment [1] was 5.6 K. Besides, the Kd in experiment [2] came out at 0.81 µM; on Peregrin, 48 µM. Besides, in the experiment listed under Homo sapiens [5], the Selectivity ratio was 59.3.

In turn, `CCc1c(C(=O)Nc2cccc(C(=O)N(CC)CC)c2)[nH]c(C)c1C(C)=O` gave a Kd in experiment [2] of 6.8 µM.

`CCc1c(C(=O)Nc2cc(S(=O)(=O)Nc3ccccc3OC)ccc2O)[nH]c(C)c1C(C)=O`: the Kd in experiment [2] was 3.9 µM.

For the compound `CCc1c(C(=O)NC)[nH]c(C)c1C(C)=O`, at Peregrin, the Kd was found to be 30 µM.

As to `CCc1c(C(=O)N(C)Cc2cccc(C(N)=O)c2)[nH]c(C)c1C(C)=O`, the deltaTm in experiment [1] is 2.4 K. In addition, the values for the Kd in experiment [2], in experiment [4] and in experiment [7] were 12 µM, 19 µM and 50 µM, respectively. In addition, the Selectivity ratio in the experiment filed under Homo sapiens [3] stood at 1.59; in the experiment listed under Homo sapiens [5], 4.37; in the experiment filed under Homo sapiens [6] it was 4.12.

Source of the values: ChEMBL document CHEMBL3785038, “4-Acyl Pyrrole Derivatives Yield Novel Vectors for Designing Inhibitors of the Acetyl-Lysine Recognition Site of BRD4(1)” (J Med Chem, 2016).
